In ChEMBL document CHEMBL5058577, “EUbOPEN Chemogenomics Library 2 (Multiplex)” (2022):

System: Fibroblast
Assay: Multiplex assay against human fibroblast
Assay type: toxicity, cell-based
Outline: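 Values for tubulin, mitochondrial-mass and membrane-permeability phenotypes are per cents of cells with healthy nuclei. These cells were identified by CellPathfinder machine-learning gating of live cells that had been stained at seeding with Hoechst33342, BioTracker Green Microtubule Cytoskeleton Dye, MitoTracker Red and Annexin V Alexa Fluor 680 and imaged on a CQ1 microscope at 37°C and 5% CO2 after compound addition. The gating first set Hoechst high-intensity objects apart from normal cells, then split normal cells into healthy, pyknosed or fragmented nuclei, and pyknosed cells into mitotic or apoptotic.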

[1] = 12 h, 1 µM, compound concentration 1 uM, replicate 1
[2] = 12 h, 1 µM, compound concentration 1 uM, replicate 2
[3] = 12 h, 10 µM, compound concentration 10 uM, replicate 1
[4] = 12 h, 10 µM, compound concentration 10 uM, replicate 2
[5] = 24 h, 1 µM, compound concentration 1 uM, replicate 1
[6] = 24 h, 1 µM, compound concentration 1 uM, replicate 2
[7] = 24 h, 10 µM, compound concentration 10 uM, replicate 1
[8] = 24 h, 10 µM, compound concentration 10 uM, replicate 2
[9] = 48 h, 1 µM, compound concentration 1 uM, replicate 1
[10] = 48 h, 1 µM, compound concentration 1 uM, replicate 2
[11] = 48 h, 10 µM, compound concentration 10 uM, replicate 1
[12] = 48 h, 10 µM, compound concentration 10 uM, replicate 2

## O=C(NCCO)c1cccc(-c2cc(Nc3ccc(OC(F)(F)F)cc3)ncn2)c1
[1]
  Population Apoptotic (%): 46%
  Population Fragmented Nuclei (%): 16%
  Population Healthy Nuclei (%): 60%
  Population Hoechst High Intensity Objects (%): 3%
  Population Membrane Permeable-Phenotype (%): 1%
  Population Mitochondria Different-Phenotype (%): 6%
  Population Mitotic Cells (%): 53%
  Population Normal (%): 96%
  Population Pyknosed Nuclei (%): 24%
  Population Tubulin-Different-Phenotype (%): 33%
  Total Cell Count: 130
[2]
  Population Apoptotic (%): 38%
  Population Fragmented Nuclei (%): 29%
  Population Healthy Nuclei (%): 46%
  Population Hoechst High Intensity Objects (%): 4%
  Population Membrane Permeable-Phenotype (%): 10%
  Population Mitochondria Different-Phenotype (%): 8%
  Population Mitotic Cells (%): 61%
  Population Normal (%): 95%
  Population Pyknosed Nuclei (%): 23%
  Population Tubulin-Different-Phenotype (%): 46%
  Total Cell Count: 149
[3]
  Population Apoptotic (%): 37%
  Population Fragmented Nuclei (%): 17%
  Population Healthy Nuclei (%): 59%
  Population Hoechst High Intensity Objects (%): 5%
  Population Membrane Permeable-Phenotype (%): 0%
  Population Mitochondria Different-Phenotype (%): 13%
  Population Mitotic Cells (%): 62%
  Population Normal (%): 94%
  Population Pyknosed Nuclei (%): 22%
  Population Tubulin-Different-Phenotype (%): 54%
  Total Cell Count: 185
[4]
  Population Apoptotic (%): 40%
  Population Fragmented Nuclei (%): 22%
  Population Healthy Nuclei (%): 36%
  Population Hoechst High Intensity Objects (%): 10%
  Population Membrane Permeable-Phenotype (%): 11%
  Population Mitochondria Different-Phenotype (%): 11%
  Population Mitotic Cells (%): 59%
  Population Normal (%): 89%
  Population Pyknosed Nuclei (%): 40%
  Population Tubulin-Different-Phenotype (%): 79%
  Total Cell Count: 192
[5]
  Population Apoptotic (%): 56%
  Population Fragmented Nuclei (%): 16%
  Population Healthy Nuclei (%): 60%
  Population Hoechst High Intensity Objects (%): 1%
  Population Membrane Permeable-Phenotype (%): 2%
  Population Mitochondria Different-Phenotype (%): 4%
  Population Mitotic Cells (%): 43%
  Population Normal (%): 98%
  Population Pyknosed Nuclei (%): 22%
  Population Tubulin-Different-Phenotype (%): 33%
  Total Cell Count: 135
[6]
  Population Apoptotic (%): 52%
  Population Fragmented Nuclei (%): 24%
  Population Healthy Nuclei (%): 50%
  Population Hoechst High Intensity Objects (%): 2%
  Population Membrane Permeable-Phenotype (%): 5%
  Population Mitochondria Different-Phenotype (%): 5%
  Population Mitotic Cells (%): 47%
  Population Normal (%): 97%
  Population Pyknosed Nuclei (%): 25%
  Population Tubulin-Different-Phenotype (%): 42%
  Total Cell Count: 139
[7]
  Population Apoptotic (%): 50%
  Population Fragmented Nuclei (%): 14%
  Population Healthy Nuclei (%): 61%
  Population Hoechst High Intensity Objects (%): 11%
  Population Membrane Permeable-Phenotype (%): 1%
  Population Mitochondria Different-Phenotype (%): 21%
  Population Mitotic Cells (%): 50%
  Population Normal (%): 88%
  Population Pyknosed Nuclei (%): 24%
  Population Tubulin-Different-Phenotype (%): 53%
  Total Cell Count: 175
[8]
  Population Apoptotic (%): 41%
  Population Fragmented Nuclei (%): 30%
  Population Healthy Nuclei (%): 36%
  Population Hoechst High Intensity Objects (%): 7%
  Population Membrane Permeable-Phenotype (%): 10%
  Population Mitochondria Different-Phenotype (%): 25%
  Population Mitotic Cells (%): 58%
  Population Normal (%): 92%
  Population Pyknosed Nuclei (%): 32%
  Population Tubulin-Different-Phenotype (%): 84%
  Total Cell Count: 187
[9]
  Population Apoptotic (%): 82%
  Population Fragmented Nuclei (%): 21%
  Population Healthy Nuclei (%): 65%
  Population Hoechst High Intensity Objects (%): 1%
  Population Membrane Permeable-Phenotype (%): 3%
  Population Mitochondria Different-Phenotype (%): 1%
  Population Mitotic Cells (%): 17%
  Population Normal (%): 98%
  Population Pyknosed Nuclei (%): 13%
  Population Tubulin-Different-Phenotype (%): 28%
  Total Cell Count: 130
[10]
  Population Apoptotic (%): 45%
  Population Fragmented Nuclei (%): 31%
  Population Healthy Nuclei (%): 53%
  Population Membrane Permeable-Phenotype (%): 6%
  Population Mitochondria Different-Phenotype (%): 4%
  Population Mitotic Cells (%): 54%
  Population Pyknosed Nuclei (%): 14%
  Population Tubulin-Different-Phenotype (%): 38%
  Total Cell Count: 156
[11]
  Population Apoptotic (%): 70%
  Population Fragmented Nuclei (%): 35%
  Population Healthy Nuclei (%): 51%
  Population Hoechst High Intensity Objects (%): 13%
  Population Membrane Permeable-Phenotype (%): 0%
  Population Mitochondria Different-Phenotype (%): 26%
  Population Mitotic Cells (%): 30%
  Population Normal (%): 86%
  Population Pyknosed Nuclei (%): 13%
  Population Tubulin-Different-Phenotype (%): 64%
  Total Cell Count: 170
[12]
  Population Apoptotic (%): 76%
  Population Fragmented Nuclei (%): 40%
  Population Healthy Nuclei (%): 47%
  Population Hoechst High Intensity Objects (%): 6%
  Population Membrane Permeable-Phenotype (%): 13%
  Population Mitochondria Different-Phenotype (%): 19%
  Population Mitotic Cells (%): 23%
  Population Normal (%): 93%
  Population Pyknosed Nuclei (%): 11%
  Population Tubulin-Different-Phenotype (%): 86%
  Total Cell Count: 198
